Autophagy HCS: alters autophagy in cells; MEF GFP-LC3 puncta imaging; test concentration mostly 10 µM; AID 463193; hit rate 0.98% among 190,000; calls only at 10 µM (by protocol);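 active means percentage of spot-positive cells more than 3 SD above its plate mean, without a fluorescence outlier flag or 80% toxicity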
MDM2 E3 inh: inhibitors of human Mdm2 E3 ubiquitin ligase; Q00987; cell-based MDM2 ubiquitination luciferase reporter, 2 h; 0 = plate control, 100 = twice control, blank-subtracted; signal enhancement, % at 5 µM; hit rate 0.11% among 210,000;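 active means signal enhancement of 30% or more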;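 further: luminescence tracks abundance of the self-degrading MDM2-luciferase fusion protein; higher signal means inhibition of MDM2 E3 ligase activity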
Target sequence (Q00987 whole entry, looked up, the tested form may be a part): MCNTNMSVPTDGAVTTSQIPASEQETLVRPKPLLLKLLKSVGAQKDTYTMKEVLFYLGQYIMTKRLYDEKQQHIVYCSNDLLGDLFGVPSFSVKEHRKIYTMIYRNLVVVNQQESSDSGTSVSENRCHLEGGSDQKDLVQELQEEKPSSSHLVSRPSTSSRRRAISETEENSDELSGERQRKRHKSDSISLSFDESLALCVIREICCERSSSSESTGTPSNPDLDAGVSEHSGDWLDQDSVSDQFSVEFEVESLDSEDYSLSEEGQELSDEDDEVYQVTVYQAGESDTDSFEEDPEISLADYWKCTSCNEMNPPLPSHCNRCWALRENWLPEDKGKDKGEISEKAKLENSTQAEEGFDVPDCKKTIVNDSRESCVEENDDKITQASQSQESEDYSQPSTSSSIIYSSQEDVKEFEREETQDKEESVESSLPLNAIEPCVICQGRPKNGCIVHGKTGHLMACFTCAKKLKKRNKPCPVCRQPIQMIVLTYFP
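Test system: mammalian cells stably expressing self-ubiquitinating, self-degrading MDM2 E3–luciferase fusion; Amount: 2000 cells in each well; Medium: DMEM; Schedule: 4 h settle plus 2 h compound, 37 °C; Technique: SteadyLite luciferase luminescence after 15 min room-temperature reagent incubation; Benchmarks: plate control and blank wells.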
L929 necroptosis: blocks zVAD induced death of L929 cells; viability rescue, % at 10 µM; L929 zVAD necroptosis rescue, ATP luminescence, 24 h; with zVAD 60 µM; hit rate 0.38% among 220,000;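 active means activation, scaled between plate controls, above about 75%, limit read from the data; inactive means activation under that limit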
Dynein cargo inh: dynein cargo transport inhibition | 3617.4 mouse cells, GR-EGFP nuclear translocation imaging; test concentration mostly 20 µM; stimulated with dexamethasone, 1 µM; stronger effect = lower value | z-score, hits read low | hit rate 0.47% among 220,000;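 active means plate z-score of nuclear minus cytoplasmic receptor signal below a set negative limit, without overly bright fluorescence or cell loss, cut at about -3.5 in these data, passing the limit was not always enough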;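 further: z-score of nuclear minus cytoplasmic ring GR-EGFP intensity difference per well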
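Buffer or medium – tet-free medium with charcoal-stripped serum · Signal – automated 10x imaging of fixed Hoechst-stained cells · Also added – dexamethasone agonist, 1.0 µM final, for 30 min · Incubation – induction 48 h, compound 1 h, agonist 30 min · Read-out – GR-EGFP nuclear translocation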
TNF necrop inh: TNF-alpha cell death inhibition in Jurkat FADD-/- cells; Jurkat FADD-/- TNF necroptosis rescue, ATP luminescence, 24 h; 0 = TNF only, 100 = no-TNF cells; hit rate 0.068% among 220,000; activation (protection from cell death), % at 10 µM;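 active means activation, meaning protection from cell death, of at least 50% relative to plate controls; inactive means activation below 50%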;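 further: necroptosis triggered by 40 ng/mL TNF-alpha added together with compound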
zVAD death conf: confirmed blocker of zVAD induced death in L929 cells; shares compounds with L929 necroptosis; hit rate 16% among 760; activation (protection from necroptosis), % at 10 µM; L929 zVAD-induced necroptosis rescue, ATP luminescence, 24 h;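 active means mean protection from necroptosis of at least 50% over duplicate tests; inactive means mean protection below 50%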
A number is an active result; - = inactive; . = not tested or not shown; + = active, no number. An excerpt weighted towards active compounds, which were near 1.8% of everything screened.

SMILES	Autophagy HCS	MDM2 E3 inh	L929 necroptosis	Dynein cargo inh	TNF necrop inh	zVAD death conf
CC1=C/C(=C\c2ccc3c(c2)OCO3)C(=O)S1	-	-	-	-	-	.
O=C(Nc1ccc(S(=O)(=O)NC2=NCCCCC2)cc1)c1ccccc1Cl	.	-	-	-	-	.
COc1ccc(-c2cc(=O)c3cc(O)ccc3o2)cc1	-	-	75.9	-	-	-
CC(=O)c1ccc(-n2ccnc2)cc1	.	-	-	-	-	.
CCOC(=O)c1ccccc1NS(=O)(=O)c1ccc(OCC)cc1	+	-	-	-	-	.
Cc1ccc(S(=O)(=O)c2cc3c(=O)n4ccccc4nc3n(Cc3ccco3)c2=N)cc1C	+	.	-	-	-	.
O=C(Nc1nccs1)c1ccc(-c2ccc(F)cc2)o1	-	-	83	-	-	-
COC(=O)c1c(C)[nH]c(O)c1C=Nc1ccc(C(C)C)cc1	-	-	82	-	-	-
S=c1[nH]ncn1NCc1ccc(Cl)cc1Cl	-	-	87	-	-	-
COc1ccc(CC(=O)Nc2nnc(C(C)C)s2)cc1	-	-	81.5	-	-	-
CCOC(=O)c1c(N)nn(C(=O)c2ccccc2F)c1-c1ccc(OC)cc1	-	-	78	-	-	-
CC(=O)c1cnc(Nc2ccc(C)cc2)s1	-	-	84.1	-	-	-
c1ccc(Nc2nc(N3CCCCC3)nc(N3CCNCC3)n2)cc1	-	-	77.3	-	-	-
O=S(=O)(CC(CN1CCCC1)N1CCCC1)c1ccc2ccccc2c1 (stereo unspecified)	-	-	81.7	-	-	-
COCCCNC(=S)Nc1cccc2ncccc12	-	-	-	-	-	.
O=C(O)CCC(=O)Nc1ccc(/C=C/C(=O)C2CC2)cc1	-	-	-	-	-	.
COc1ccc(NC(=O)/C(=C\c2ccncc2)NC(=O)c2ccccc2)cc1	-	-	-	-	-	.
Cc1c(C(=O)Nc2nccs2)sc2nc(-c3cccs3)cc(C(F)(F)F)c12	-	-	-	-	-	.
CCOC(=O)c1ccc2ncc(-c3ccccc3)nc2c1	-	-	76.3	-	-	-
CC(=O)NC1(C(F)(F)F)C(=O)Nc2c1c(=O)[nH]c(=O)n2-c1ccccc1 (stereo unspecified)	.	.	-	-	-	.
CC1(C(=O)OCC(=O)Nc2ccc3ccccc3c2)CC1(Cl)Cl (stereo unspecified)	-	-	78	-	-	-
O=C(/C=C/c1ccccc1)C1C(=O)c2ccccc2C1=O	-	-	-	-	-	.
O=C(NC12CC3CC(CC(C3)C1)C2)c1ccc(-c2ccc(Br)cc2)o1	-	-	80.2	-	-	-
N#Cc1cc2c(nc1SCC(=O)Nc1sc3c(c1C#N)CCC3)CCC2	-	-	-	-	-	.
CCCN1C(=O)/C(=C/c2ccc3c(c2)OCO3)NC1=S	-	-	87	-	-	90
SMILES	Autophagy HCS	MDM2 E3 inh	L929 necroptosis	Dynein cargo inh	TNF necrop inh	zVAD death conf
Cc1ccc(C)n1-c1ccc(-c2ccn[nH]2)cc1	-	-	-	-	-	.
CC(C)(C)NC(=O)Cn1nnc(-c2ccc(Cl)cc2)n1	-	-	84	-	-	-
N#Cc1c(N)n[nH]c1-c1cc2c([nH]1)CCCC2	-	-	88	-	-	-
C(=N\Nc1nc(-c2ccccc2)cs1)/c1cccnc1	-	-	-	-	-	.
CCN(CC)c1ccc(N/C(N)=N/c2nc(C(F)(F)F)cc(=O)[nH]2)cc1	-	-	91.2	-	-	-
O=S(=O)(O)c1nc2ccccc2n1Cc1cccc2ccccc12	.	-	-	-	-	.
CCn1c(=N)n(CC(=O)c2cccc([N+](=O)[O-])c2)c2ccccc21	-	-	-	-	-	.
O=C1NN(c2ccccc2)C(=O)/C1=C\c1cccc(OC(=O)c2cccs2)c1	-	-	-	-	-	.
COc1ccc(S(=O)(=O)c2cnc3ccccc3n2)cc1	-	-	76	-	-	-
Cn1c(=O)n(C)c2cc(NC(=O)CCl)ccc21	-	-	83	-	-	-
CCN1CCN(Cc2ccc(NC(=O)c3cc(NC(=O)c4ccno4)cc(OC)c3)cc2C(F)(F)F)CC1	.	-	77	-	-	73
O=C(c1cc2cc(Br)ccc2s1)N1CCOCC1	-	-	-	-	-	.
Cc1cc(C)cc(NC(=S)N(Cc2ccc(Cl)cc2)Cc2ccc(C(=O)O)cc2)c1	-	-	-	-	-	.
COc1ccc(CCc2nnc(CCC(=O)NCc3cc(C(C)C)no3)o2)cc1	-	-	-	-	-	.
COc1ccc(/C=N/Nc2nc3ccccc3[nH]2)c(OC)c1OC	.	-	-	-	-	.
CC(C)(C)C(=O)OCc1nc(-c2ccc(C(F)(F)F)cc2)cs1	.	-	-	-	-	.
COc1ccc(OC)c(NS(=O)(=O)c2ccc(SC)cc2)c1	-	-	-	-	-	.
COc1cc(CCC(=O)Nc2ccc(S(=O)(=O)NC3=NCCCCC3)cc2)cc(OC)c1OC	-	-	-	-	-	.
CC(=O)/C=C(\C)N=Nc1c(O)[nH]c2ccccc12	.	-	-	-	-	.
O=C(COC(=O)C1CC(=O)N(Cc2ccccc2)C1)Nc1ccc(Cl)cc1F (stereo unspecified)	-	-	-	-	-	.
COC(=O)c1c(C)oc(C)c1S(=O)(=O)N1CCCC1	.	-	-	-	-	.
CCN(C(=O)c1cc2c(=O)[nH]c3ccc(C)cc3c2s1)c1ccc(OC)cc1	.	-	-	-	-	.
Cc1ccc(N2CC(=O)Nc3c(oc4nc(-c5ccccc5)cc(C)c34)C2=O)cc1	.	-	-	-	-	.
Cc1nnsc1C(=O)Nc1ccc(Cl)cc1	-	.	-	-	-	.
O=S(=O)(c1ccc(-c2csc(-c3cccnc3)n2)cc1)N1CCOCC1	-	-	84.5	-	-	-
COc1ccc(NC(=O)Nc2nnc(C(C)C)s2)cc1	-	-	95.3	-	-	-
Cc1ccc(S(=O)(=O)N2CCC(C(=O)N3CCC[C@H]3C(=O)NCc3ccco3)CC2)cc1	+	-	-	-	-	.
Cc1ccc(/C=N/Nc2nc3ccccc3[nH]2)s1	-	-	76	-	-	-
COc1ccc(OCCC(=O)NCc2ccccc2)cc1	-	-	-	-	-	.
Cc1cc(S(=O)(=O)N2CCCOC2CNC(=O)C(=O)NCc2ccco2)ccc1F (stereo unspecified)	-	-	-	-	-	.
